ChEMBL document CHEMBL3217723, “Optimizing PK properties of cyclic peptides: the effect of side chain substitutions on permeability and clearance()” (Medchemcomm, 2012)
Each block holds one molecule with its values, some of them ahead of it. Where a SMILES comes first, the peptide text is derived from it. [ ]: non-standard residue; d: D form. The star is where a group is joined. NMeY = CN[C@@H](Cc1ccc(O)cc1)C(=O)O; NMeCha = CN[C@@H](CC1CCCCC1)C(=O)O; NMeF = CN[C@@H](Cc1ccccc1)C(=O)O; NMeI = CC[C@H](C)[C@H](NC)C(=O)O; NMeT = CN[C@H](C(=O)O)[C@@H](C)O; NMeD = CN[C@@H](CC(=O)O)C(=O)O; dNMeL = CN[C@H](CC(C)C)C(=O)O; NMeK = CN[C@@H](CCCCN)C(=O)O; Morpholide = C1CN(*)CCO1

Key:
[1] = Intrinsic clearance in human liver microsomes by LC-MS/MS analysis; type: ADME; conditions: read-out: CLH
In short: (§1)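 Compound at 1 µM with liver microsomes (CYP 0.25 µM) in 0.1 M potassium phosphate, pH 7.4, at 37 °C. Final solvent was 0.975% acetonitrile and 0.025% DMSO. Mix prewarmed 5 min, then started with 1.3 mM NADPH; no-NADPH controls were run. Sampled at 0–60 min into acetonitrile and followed by LC-MS/MS for substrate loss. T1/2 was scaled to CLint by the well-stirred model.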

[2] = Lipophilicity, log D of the compound at pH 7.4 by shake-flask method; type: physicochemical; conditions: buffer
[3] = Oral bioavailability in male Wistar-Han rat at 2.9 mg/kg; type: ADME, organism-based; conditions: in vivo
In short: (§2)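 Male Wistar-Hannover rats (230-250 g, cannulated; n = 3) fasted overnight, fed after the 4 h sample, and dosed orally in the i.v. formulations or 10% SEDDS:90% water. Serial blood sampled 0.083–24 h into K2EDTA. Plasma measured by LC-MS/MS against a standard curve. Cmax and Tmax read from individual profiles; F = oral AUC0-∞ relative to i.v. AUC0-∞.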

[4] = AUC (0 to infinity) in male Wistar-Han rat at 0.4 mg/kg, iv; type: ADME, organism-based; design: time infinity, dose 0.4 mg/kg, route intravenous; conditions: plasma
In short: (§3)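 Jugular vein-cannulated male Wistar-Hannover rats (230-250 g), n = 3, fed ad libitum; 30 s tail-vein injection in 10% SEDDS:90% sterile dextrose, 1:1 propylene glycol:20 mM sodium phosphate (pH 7.4), or 10% propylene glycol:90% 20 mM sodium phosphate (pH 7.4). Blood via cannula to 24 h, K2EDTA plasma, LC-MS/MS against standard curve; non-compartmental AUC0-∞ by linear trapezoid rule.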

[5] = AUC (0 to infinity) in male Wistar-Han rat at 2.9 mg/kg, po; type: ADME, organism-based; design: time infinity, dose 2.9 mg/kg, route oral; conditions: plasma
In short: (§4)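 Jugular vein-cannulated male Wistar-Hannover rats (230-250 g), n = 3, fasted overnight and fed after the 4 h sample; oral dosing in the i.v. formulations, except the SEDDS formulation used 90% water. Serial blood 0.083–24 h, K2EDTA plasma, LC-MS/MS against standard curve; non-compartmental AUC0-∞ by linear trapezoid rule.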

[6] = Intrinsic clearance in rat liver microsomes by LC-MS/MS analysis; type: ADME; conditions: read-out: CLH; in short: as §1
[7] = Cmax in male Wistar-Han rat at 2.9 mg/kg, po; type: ADME, organism-based; design: dose 2.9 mg/kg, route oral; conditions: in vivo
In short: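 Jugular vein-cannulated male Wistar-Hannover rats (230-250 g), n = 3, fasted overnight and fed after the 4 h sample. Single oral dose in compound-specific vehicles (10% SEDDS:90% water, or propylene glycol with 20 mM sodium phosphate pH 7.4). Serial blood at 0.083–24 h into K2EDTA. Plasma protein-precipitated with internal standard and analysed by LC-MS/MS. Cmax read directly from individual concentration–time curves.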

[8] = Volume of distribution at steady state in male Wistar-Han rat at 0.4 mg/kg, iv; type: ADME, organism-based; design: dose 0.4 mg/kg, route intravenous; conditions: in vivo, read-out: Vdss
In short: (§5)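 Jugular vein-cannulated male Wistar-Hannover rats (230-250 g; n = 3) given a 30 s tail-vein bolus in SEDDS/dextrose or propylene glycol/20 mM sodium phosphate (pH 7.4) vehicles. Blood sampled 0.03–24 h via cannula into K2EDTA. Plasma proteins precipitated, LC-MS/MS. Non-compartmental: CLp = dose/AUC0-∞ (linear trapezoid); Vdss; T1/2 = 0.693/terminal log-linear slope.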

[9] = Terminal elimination half life in Wistar-Han rat at 2.9 mg/kg, po; type: ADME, organism-based; design: dose 2.9 mg/kg, route oral; conditions: in vivo, read-out: beta t1/2 (converted)
In short: (§6)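 Male Wistar-Hannover rats (230–250 g, n = 3), jugular-cannulated, were fasted overnight and dosed by oral gavage. Vehicle depended on compound: SEDDS/water or propylene glycol/sodium phosphate pH 7.4. Blood was collected at 0.083–24 h into K2EDTA and the plasma analyzed by LC-MS/MS. Terminal half-life came from the non-compartmental ln-concentration slope.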

[10] = Plasma clearance in male Wistar-Han rat at 0.4 mg/kg, iv; type: ADME, organism-based; design: dose 0.4 mg/kg, route intravenous; in short: as §5
[11] = Terminal elimination half life in Wistar-Han rat at 0.4 mg/kg, iv; type: ADME, organism-based; design: dose 0.4 mg/kg, route intravenous; conditions: in vivo, read-out: beta t1/2 (converted)
In short: (§7)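 Jugular vein-cannulated male Wistar-Hannover rats (230–250 g, n = 3) received a tail-vein bolus over 30 s. Vehicle depended on compound: SEDDS/dextrose or propylene glycol/20 mM sodium phosphate pH 7.4. Blood was drawn at 0.03–24 h into K2EDTA and the plasma analyzed by LC-MS/MS. Non-compartmental analysis gave T1/2 = 0.693/|terminal ln-slope|.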

[12] = Oral bioavailability in male Wistar-Han rat at 10 mg/kg; type: ADME, organism-based; conditions: in vivo; in short: as §2
[13] = Volume of distribution at steady state in male Wistar-Han rat at 1.48 mg/kg, iv; type: ADME, organism-based; design: dose 1.48 mg/kg, route intravenous; conditions: in vivo, read-out: Vdss; in short: as §5
[14] = Plasma clearance in male Wistar-Han rat at 1.48 mg/kg, iv; type: ADME, organism-based; design: dose 1.48 mg/kg, route intravenous; in short: as §5
[15] = Apparent permeability from apical to basolateral side in human Caco2 cells by LC-MS/MS analysis; type: ADME, cell-based; conditions: Caco-2
[16] = Tmax in male Wistar-Han rat at 10 mg/kg, po; type: ADME, organism-based; design: dose 10 mg/kg, route oral; conditions: in vivo
[17] = Terminal elimination half life in Wistar-Han rat at 10 mg/kg, po; type: ADME, organism-based; design: dose 10 mg/kg, route oral; conditions: in vivo, read-out: beta t1/2 (converted); in short: as §6
[18] = Drug excretion in male Wistar-Han rat urine; type: ADME; conditions: read-out: Drug excretion
[19] = Terminal elimination half life in Wistar-Han rat at 1.48 mg/kg, iv; type: ADME, organism-based; design: dose 1.48 mg/kg, route intravenous; conditions: in vivo, read-out: beta t1/2 (converted); in short: as §7
[20] = AUC (0 to infinity) in male Wistar-Han rat at 10 mg/kg, po; type: ADME, organism-based; design: time infinity, dose 10 mg/kg, route oral; conditions: plasma; in short: as §4
[21] = AUC (0 to infinity) in male Wistar-Han rat at 1.48 mg/kg, iv; type: ADME, organism-based; design: time infinity, dose 1.48 mg/kg, route intravenous; conditions: plasma; in short: as §3
[22] = Cmax in male Wistar-Han rat at 10 mg/kg, po; type: ADME, organism-based; design: dose 10 mg/kg, route oral; conditions: in vivo
[23] = AUC (0 to infinity) in male Wistar-Han rat at 1 mg/kg, iv; type: ADME, organism-based; design: time infinity, dose 1 mg/kg, route intravenous; conditions: plasma
[24] = Terminal elimination half life in Wistar-Han rat at 1 mg/kg, iv; type: ADME, organism-based; design: dose 1 mg/kg, route intravenous; conditions: in vivo, read-out: beta t1/2 (converted)
[25] = Volume of distribution at steady state in male Wistar-Han rat at 1 mg/kg, iv; type: ADME, organism-based; design: dose 1 mg/kg, route intravenous; conditions: in vivo, read-out: Vdss
[26] = Plasma clearance in male Wistar-Han rat at 1 mg/kg, iv; type: ADME, organism-based; design: dose 1 mg/kg, route intravenous

Structure (SMILES): CC(C)C[C@@H]1NC(=O)[C@H](Cc2ccc(O)cc2)N(C)C(=O)[C@H]2CCCN2C(=O)[C@H](CC(C)C)NC(=O)[C@H](CC(=O)N2CCOCC2)N(C)C(=O)[C@@H](CC(C)C)N(C)C1=O (cyclo(L[dNMeL][NMeD](Morpholide)L[dP][NMeY]))
- CLint scaled [1]: 57 mL/min/kg
- logD [2]: 2.78

Structure (SMILES): CC(C)C[C@@H]1NC(=O)[C@H](Cc2ccc(O)cc2)N(C)C(=O)[C@H]2CCCN2C(=O)[C@H](CC(C)C)NC(=O)[C@H](Cc2ccccc2)N(C)C(=O)[C@@H](CC(C)C)N(C)C1=O (cyclo(L[dNMeL][NMeF]L[dP][NMeY]))
- CLint scaled [1]: 170 mL/min/kg
- logD [2]: 4.46

Structure (SMILES): CC(C)C[C@@H]1NC(=O)[C@H](Cc2ccc(O)cc2)N(C)C(=O)[C@H]2CCCN2C(=O)[C@H](CC(C)C)NC(=O)[C@H]([C@@H](C)O)N(C)C(=O)[C@@H](CC(C)C)N(C)C1=O (cyclo(L[dNMeL][NMeT]L[dP][NMeY]))
- bioavailability [3]: 23.8%
- AUC(0-inf) [4]: 109 ng·h/mL
- AUC(0-inf) [5]: 201 ng·h/mL
- CLint scaled [1]: 89 mL/min/kg
- CLint scaled [6]: 44 mL/min/kg
- Cmax [7]: 105 ng/mL
- Vd [8]: 3.8 L/kg
- logD [2]: 3.17
- half-life [9]: 55.2 min
- clearance [10]: 63.6 mL/min/kg
- half-life [11]: 61.8 min

- CLint scaled [1]: > 300 mL/min/kg
Structure (SMILES): CC[C@H](C)[C@H]1C(=O)N[C@@H](CC(C)C)C(=O)N2CCC[C@@H]2C(=O)N(C)[C@@H](Cc2ccc(O)cc2)C(=O)N[C@@H](CC(C)C)C(=O)N(C)[C@H](CC(C)C)C(=O)N1C (cyclo(L[dNMeL][NMeI]L[dP][NMeY]))

Structure (SMILES): CC(C)C[C@@H]1NC(=O)[C@H](Cc2ccc(O)cc2)N(C)C(=O)[C@H]2CCCN2C(=O)[C@H](CC(C)C)NC(=O)[C@H](CC(=O)O)N(C)C(=O)[C@@H](CC(C)C)N(C)C1=O (cyclo(L[dNMeL][NMeD]L[dP][NMeY]))
- bioavailability [12]: 0.469%
- Vd [13]: 0.36 L/kg
- CLint scaled [1]: < 8 mL/min/kg
- CLint scaled [6]: < 9 mL/min/kg
- clearance [14]: 56.4 mL/min/kg
- Papp A→B [15]: 0.36 ×10⁻⁶ cm/s
- Tmax [16]: 0.78 h
- logD [2]: 0.477
- half-life [17]: 284 min
- dose excreted [18]: < 1%
- half-life [19]: 21.5 min
- AUC(0-inf) [20]: 18.7 ng·h/mL
- AUC(0-inf) [21]: 441 ng·h/mL
- Cmax [22]: 17.3 ng/mL

Structure (SMILES): CC(C)C[C@@H]1NC(=O)[C@H](Cc2ccc(O)cc2)N(C)C(=O)[C@H]2CCCN2C(=O)[C@H](CC(C)C)NC(=O)[C@H](CCCCN)N(C)C(=O)[C@@H](CC(C)C)N(C)C1=O (cyclo(L[dNMeL][NMeK]L[dP][NMeY]))
- AUC(0-inf) [23]: 1640 ng·h/mL
- bioavailability [12]: 0.09%
- half-life [24]: 60.6 min
- CLint scaled [1]: < 8 mL/min/kg
- CLint scaled [6]: < 9 mL/min/kg
- Papp A→B [15]: 0.09 ×10⁻⁶ cm/s
- Vd [25]: 0.93 L/kg
- Tmax [16]: 1.56 h
- logD [2]: 0.678
- half-life [17]: 93.6 min
- AUC(0-inf) [20]: 18.1 ng·h/mL
- clearance [26]: 10.4 mL/min/kg
- Cmax [22]: 18.3 ng/mL

Structure (SMILES): CC(C)C[C@@H]1NC(=O)[C@H](Cc2ccc(O)cc2)N(C)C(=O)[C@H]2CCCN2C(=O)[C@H](CC(C)C)NC(=O)[C@H](CC2CCCCC2)N(C)C(=O)[C@@H](CC(C)C)N(C)C1=O (cyclo(L[dNMeL][NMeCha]L[dP][NMeY]))
- logD [2]: 5.09

Structure (SMILES): CC(C)C[C@@H]1NC(=O)[C@H](Cc2ccc(O)cc2)N(C)C(=O)[C@H]2CCCN2C(=O)[C@H](CC(C)C)NC(=O)[C@H](Cc2ccc(O)cc2)N(C)C(=O)[C@@H](CC(C)C)N(C)C1=O (cyclo(L[dNMeL][NMeY]L[dP][NMeY]))
- CLint scaled [1]: 29 mL/min/kg
- logD [2]: 3.82
